Screening data: PubChem, several laboratories
In the library only some 2.1% were active in any assay of this set; here they are far more common.
KLK5 inh: human KLK5 protease inhibitors, primary screen, biochemical, 1536-well | inhibition, % at 5 µM | AID 873, 2007 | 210,000 tested, 0.59% active | Kallikrein-5 (Homo sapiens), Q9Y337 | recombinant hK5, fluorogenic AMC substrate cleavage;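 active = inhibition of 40% or more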;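 note: 0% = enzyme controls without compound and 100% = no-enzyme blanks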
Target sequence (Q9Y337 67-293 limits assumed): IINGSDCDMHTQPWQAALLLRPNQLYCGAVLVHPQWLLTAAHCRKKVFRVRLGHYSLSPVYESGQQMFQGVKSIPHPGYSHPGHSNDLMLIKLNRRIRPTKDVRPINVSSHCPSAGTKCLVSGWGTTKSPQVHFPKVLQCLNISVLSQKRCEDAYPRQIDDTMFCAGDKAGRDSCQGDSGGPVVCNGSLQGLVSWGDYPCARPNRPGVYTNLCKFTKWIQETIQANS
thrombin 1536: human alpha-thrombin inhibitors, primary screen, counter-screen for coagulation protease inhibitor project, biochemical, 1536-well, fluorogenic AMC substrate; 220,000 tested, 0.26% active; Boc-VPR-AMC fluorogenic substrate cleavage; inhibition, % at 5 µM; Prothrombin (Homo sapiens), P00734; AID 1046, 2008;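 active = inhibition at or above 40%; inactive = inhibition below 40%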;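 note: 0% = enzyme with no compound and 100% = wells without enzyme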
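System – human alpha-thrombin protein · Reagent – Boc-VPR-AMC substrate, 15 µM final · Compound – 5 µM single dose in 0.2% DMSO · Schedule – reaction at room temperature · Technique – AMC fluorescence at 355 nm excitation and 460 nm emission · Read-out basis – % inhibition relative to enzyme controls and enzyme-free blanks · Control set – no-compound enzyme wells and no-enzyme blanks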
EP2 modulator: EP2 receptor modulators, cAMP readout, primary screen, cell-based, HTRF cAMP, PGE2 stimulation. EP2-expressing cells, cAMP HTRF FRET, PGE2 co-stimulation. 260,000 tested, 0.83% active. induction, % at 25 µM;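 active = compounds whose cAMP rise, as percent of the full-agonist control response, exceeds 60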;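 note: rat C6 glioma line stably carrying human EP2 under a CMV promoter; the protocol text gives 20 µM as final concentration; 100% = response of wells given 1 µM PGE2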
Target sequence (P43116 whole entry, looked up): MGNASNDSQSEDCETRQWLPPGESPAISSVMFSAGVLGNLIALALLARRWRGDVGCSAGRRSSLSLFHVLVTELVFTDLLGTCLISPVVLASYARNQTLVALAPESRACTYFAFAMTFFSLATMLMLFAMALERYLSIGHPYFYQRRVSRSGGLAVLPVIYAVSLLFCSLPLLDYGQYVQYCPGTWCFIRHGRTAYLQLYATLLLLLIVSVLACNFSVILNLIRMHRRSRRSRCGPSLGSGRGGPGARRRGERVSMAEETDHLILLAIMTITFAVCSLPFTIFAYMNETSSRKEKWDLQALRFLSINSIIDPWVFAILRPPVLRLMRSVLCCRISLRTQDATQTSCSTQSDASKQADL
EP2 antag: human EP2 receptor antagonists, primary screen, TR-FRET cAMP, C6 glioma cells; Prostaglandin E2 receptor EP2 subtype (Homo sapiens), P43116; C6 glioma cells expressing human EP2; cells stimulated with saturating PGE2; inhibition, % at 25 µM; 260,000 tested, 0.52% active;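 active = percent inhibition above 40 after rounding to a whole number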;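 note: rat C6 glioma host cells with rolipram phosphodiesterase inhibitor present; the protocol text gives 20 µM as final concentration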
FXIIa inh: human FXIIa protease inhibitors, primary screen, biochemical, 1536-well; AID 800, 2007; purified FXIIa, Boc-QGR-AMC fluorogenic substrate, 2 h; 220,000 tested, 0.3% active; inhibition, % at 5 µM; Coagulation factor XII (Homo sapiens), P00748; in the data active = inhibition above about 40%;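 note: 0% = enzyme with no compound and 100% = blank without enzyme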
FXIa inh: human FXIa protease inhibitors, primary screen, biochemical, 1536-well. inhibition, % at 5 µM. AID 798, 2007. 220,000 tested, 0.14% active. Coagulation factor XI (Homo sapiens), P03951. purified FXIa, Boc-Glu-Ala-Arg-AMC fluorogenic substrate;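 active = inhibition of at least 40%; inactive = inhibition below 40%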;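 note: fluorescence of freed AMC excited at 355 nm; 0% = enzyme without compound and 100% = no enzyme blank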
EP2 cAMP induct: cAMP induction in EP2, EP4, beta2-AR and parental cells, confirmation, counter-screen for EP2 modulator project, cell-based, five parallel assays, C6 glioma, HEK293 | shares compounds with EP2 modulator | cAMP HTRF induction; plus low (about EC15) PGE2 agonist | calls only at 20 µM (by protocol) | 1,300 tested, 47% active | AID 1080, 2008;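 active = cAMP induction above 50% in the main assay while under 30% in all four parallel counter assays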;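 note: rat C6 glioma cells stably expressing human EP2 receptor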
Active calls of the source: *; i = inactive; nt = not tested or not shown; + = active, no number.

SMILES	KLK5 inh	thrombin 1536	EP2 modulator	EP2 antag	FXIIa inh	FXIa inh	EP2 cAMP induct
CCCCC(CCC(=O)O)(C(=O)OCC)c1csc(Nc2ccc(C)cc2)n1 (stereo unspecified)	8	-10	1	11	10	0	nt
Cc1ccc2cc(CN(CCN(C)C)C(=S)Nc3cccc(Cl)c3)c(=O)[nH]c2c1C	nt	nt	-72	7	nt	nt	nt
Cc1ccc(C2CC(c3cccs3)=NN2C(=O)c2ccc(Br)o2)cc1 (stereo unspecified)	-10	3	57	10	14	5	i
NS(=O)(=O)c1ccc(NC(=O)C2CCN(S(=O)(=O)c3ccccc3)CC2)cc1	nt	nt	-14	12	nt	nt	nt
CCOc1ccccc1NC(=O)CN1CCC(NC(=O)c2ccco2)CC1	nt	nt	-16	5	nt	nt	nt
CCCn1cnc2sc(CC)cc2c1=O	-11	5	50	8	15	5	i
Cc1cc(C)c2nc(N3CCCN(C(=O)c4ccco4)CC3)c(C#N)cc2c1	11	-6	70*	7	-2	-10	+
COc1cc(CN2C[C@@H]3CCCN3C[C@@H]2Cc2ccccc2)cc(OC)c1OC	nt	nt	-5	7	nt	nt	nt
FC(F)(F)c1nnc(-c2ccccc2)nc1Sc1ccccc1	17	1	75*	20	4	23	i
COC(=O)C1C(c2ccccc2)C(C(=O)OCc2ccco2)C1c1ccccc1 (stereo unspecified)	-8	-2	68*	8	2	0	i
COc1cccc(C(=O)Nc2cccc(OCC(=O)O)c2)c1	-6	4	93*	6	17	6	+
CCCn1c(-c2cccs2)nc2c1c(=O)[nH]c(=O)n2Cc1ccccc1	1	-6	72*	0	6	-2	+
Cc1sc(NC(=O)Cc2ccc3c(c2)OCO3)nc1-c1ccc2c(c1)CCN2C(=O)c1cccc(F)c1	-18	-1	72*	5	13	9	i
CCc1ccc2nc3sc(C(=O)Nc4ccc5c(c4)OCO5)c(N)c3cc2c1	nt	nt	-30	12	nt	nt	nt
CCOc1ccccc1COC(=O)c1cccc(-n2cnnn2)c1	-8	0	71*	6	14	1	i
O=C(CN1CCC(c2nc3ccccc3s2)CC1)Nc1ccccc1	nt	nt	-84	17	nt	nt	nt
Cc1ccc(-c2nn3c(C)nnc3s2)cc1NCc1c(F)cccc1Cl	-22	2	66*	19	-7	-5	i
COc1ccc(OCC(=O)Nc2ccccc2-c2ccccc2)cc1	2	-8	15	3	8	8	nt
COc1cccc(NC(=O)CSc2nnc(COc3ccccc3)n2C)c1	nt	nt	16	14	nt	nt	nt
CCOC(=O)Cc1cc(-c2ccccc2)nc2ccc3ccccc3c12	-18	0	44	nt	14	5	nt
Cc1cc(C)c2c(n1)sc1c(=O)n(Cc3ccccc3Cl)nnc12	-8	3	67*	nt	7	4	i
CCc1cc(-c2[nH]ncc2-c2ccc3c(c2)OCO3)c(O)cc1O	10	2	28	nt	21	11	i
Cn1c(=S)[nH]c2c(c1=O)C(C)(C)Cc1ccccc1-2	1	-12	52	22	4	-3	nt
Cn1c(=O)c(NC2CCCCC2)c2c3c(cccc31)C(=O)c1ccccc1-2	5	-12	65*	3	5	-2	+
COc1ccc(NC(=S)N(CCN(C)C)Cc2cc3cc(OC)ccc3[nH]c2=O)cc1	nt	nt	-26	17	nt	nt	nt
SMILES	KLK5 inh	thrombin 1536	EP2 modulator	EP2 antag	FXIIa inh	FXIa inh	EP2 cAMP induct
COc1ccccc1CNC(=O)C1(c2ccc(Cl)cc2)CC1	-10	1	69*	8	25	21	i
CO/N=C/C(=N\Nc1ccccc1)C(=O)c1ccccc1	12	-3	84*	2	7	12	+
Cc1ccc(-n2nc3c(=S)[nH]nc(C)c3c2C)cc1	-24	-9	81*	nt	-2	3	i
COc1ccc(N(CC(=O)N2CCN(c3ccc(F)cc3)CC2)S(C)(=O)=O)cc1Cl	nt	nt	-38	11	nt	nt	nt
CCOC(Cn1c(SCc2cc(C(C)=O)ccc2OC)nc2ccccc2c1=O)OCC	-9	1	19	30	4	11	nt
C=CCSc1nc2sc(C)c(C)c2c(=O)n1CC=C	-9	-2	71*	8	11	7	i
CCCOc1ccc(Cl)cc1CNc1ccccc1	21	-1	73*	2	6	0	+
CC(=O)OCCCNc1cc(Sc2ccc(C)cc2)c2nonc2c1[N+](=O)[O-]	3	-2	6	5	5	-4	nt
CCc1ccccc1NC1c2ccccc2C(=O)N1c1cc(C)ccn1 (stereo unspecified)	-5	2	81*	9	10	5	i
COc1ccc(NC(=O)CSc2nc3sc(C)c(C)c3c(=O)n2-c2ccc(OC)cc2)cc1	nt	nt	-4	6	nt	nt	nt
COc1cnc(SCc2c(Cl)cccc2Cl)nc1Cl	-4	2	74*	6	10	1	+
CC(=O)Nc1ccc(C(=O)n2cnc3cc(C)c(C)cc32)cc1	4	0	5	12	9	-4	nt
CCN1CCCC1CN(Cc1ccccn1)Cc1cccnc1NC (stereo unspecified)	nt	nt	-106	12	nt	nt	nt
COCC(=O)NC(CC(C)C)c1nc2cccnc2n1C (stereo unspecified)	nt	nt	-15	nt	nt	nt	nt
CCOCC(=O)Nc1cc(C(F)(F)F)ccc1Oc1cccc(Br)c1	-12	4	65*	11	13	2	+
COc1ccc2cc(C(c3nnnn3C3CCCC3)N3CCCC3)c(=O)[nH]c2c1 (stereo unspecified)	nt	nt	4	10	nt	nt	nt
C[C@@H](Cn1nnc2ccccc21)NC(=O)c1cscn1	nt	nt	-15	8	nt	nt	nt
CCOC(=O)C1=C(C)N(C)C(C)=C(C(=O)OCC)C1c1ccsc1	-4	0	72*	9	7	-3	+
CCOc1ccccc1C(=O)Nc1ccsc1C(=O)OC	-9	-1	81*	11	10	6	+
